# Measurements collected from several papers.
# Each line is one published result; the experiments were not run side by side.
# Organism: Candida albicans
SMILES,read-out,strain,time,quantity,value
OC(Cn1cncn1)(Cn1cncn1)c1ccc(F)cc1F,microbial killing,,,MFC,40 µM
NOCC(=O)O,microbial growth,28A,,MIC,1000 µg/mL
C[C@@H]1[C@H](O)[C@@H](C)/C=C/C=C/C=C/C=C/C=C/C=C/C=C/[C@H](O[C@@H]2O[C@H](C)[C@@H](O)[C@H](N)[C@@H]2O)C[C@@H]2O[C@](O)(C[C@@H](O)C[C@@H](O)[C@H](O)CC[C@@H](O)C[C@@H](O)CC(=O)O[C@H]1C)C[C@H](O)[C@H]2C(=O)O,microbial growth,ATCC90028,,IC50,0.13 µg/mL
COc1ccccc1Cc1cc(C)cc(=O)n1O,microbial growth,ATCC90028,,MIC80,2.7 µM
CCCCCOc1ccc(-c2cc(-c3ccc(C(=O)N[C@H]4C[C@@H](O)[C@@H](O)NC(=O)[C@@H]5[C@@H](O)[C@@H](C)CN5C(=O)[C@H]([C@H](O)CC(N)=O)NC(=O)[C@H]([C@H](O)[C@@H](O)c5ccc(O)c(OS(=O)(=O)O)c5)NC(=O)[C@@H]5C[C@@H](O)CN5C(=O)[C@H]([C@@H](C)O)NC4=O)cc3)no2)cc1,microbial growth,,,MIC50,0.01 µg/mL
Cc1cc(CC2CCCCC2)n(O)c(=O)c1,microbial growth,ATCC90028,,MIC80,1.5 µM
C=C1C(=O)O[C@@H](CCCCCCCCCCCCC)[C@@H]1C(=O)O,microbial growth,28A,,MIC,64 µg/mL
Cc1cc(Cc2ccc(Cl)cc2)n(O)c(=O)c1,microbial growth,ATCC90028,,MIC80,1.7 µM
O=C(NCc1ccc2c(c1)OCO2)c1ccc(Br)cc1F,microbial growth,ATCC10231,72 h,MIC,> 200 µM
